# High-throughput results: PubChem BioAssay, The Scripps Research Institute Molecular Screening Center
# Most compounds without a hit are left out; they make up all but 4% or so of the library.
# OX1R antag-1 – antagonists of human orexin 1 receptor (OX1R); actives 1.8% (n = 330,000); O43613; inhibition, % at 6.6 µM; OX1R-expressing cells, FRET antagonist read-out; in the data active = inhibition mostly above about 38%, no sharp cut-off; inactive = mostly below about 40%
# Target sequence (O43613 whole entry, looked up): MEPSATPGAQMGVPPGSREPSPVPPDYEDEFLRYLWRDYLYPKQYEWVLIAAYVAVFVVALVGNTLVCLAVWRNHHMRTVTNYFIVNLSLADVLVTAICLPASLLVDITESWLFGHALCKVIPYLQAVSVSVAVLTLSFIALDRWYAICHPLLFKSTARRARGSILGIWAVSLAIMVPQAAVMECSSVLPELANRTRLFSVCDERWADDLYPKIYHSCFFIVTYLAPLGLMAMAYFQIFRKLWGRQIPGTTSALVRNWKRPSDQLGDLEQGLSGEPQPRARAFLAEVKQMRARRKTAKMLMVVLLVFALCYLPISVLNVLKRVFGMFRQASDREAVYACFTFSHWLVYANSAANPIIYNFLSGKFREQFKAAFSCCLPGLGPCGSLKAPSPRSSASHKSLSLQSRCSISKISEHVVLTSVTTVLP
# OX1R antag-2 – blocks the human orexin 1 receptor; O43613; CHO/OX1R cells, Fluo-8 calcium fluorescence, orexin A; inhibition, % at 5 µM; actives 0.43% (n = 330,000); AID 434989;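 active = inhibition above its plate's threshold, mean inhibition of all tested compounds on the plate plus 3 SD, cut at about 37% in these data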
# TAAR1 antagonist – antagonists of human TAAR1. inhibition, % at 3 µM. CHO RD-HGA16 TAAR1, Fluo-8 calcium fluorescence, antagonist. Q96RJ0. actives 1.5% (n = 360,000). AID 624466;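 active = inhibition above a per-plate cutoff, the mean inhibition of test compounds on that plate plus 3 SD, cut at about 49% in these data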
# Target sequence (Q96RJ0 whole entry, looked up): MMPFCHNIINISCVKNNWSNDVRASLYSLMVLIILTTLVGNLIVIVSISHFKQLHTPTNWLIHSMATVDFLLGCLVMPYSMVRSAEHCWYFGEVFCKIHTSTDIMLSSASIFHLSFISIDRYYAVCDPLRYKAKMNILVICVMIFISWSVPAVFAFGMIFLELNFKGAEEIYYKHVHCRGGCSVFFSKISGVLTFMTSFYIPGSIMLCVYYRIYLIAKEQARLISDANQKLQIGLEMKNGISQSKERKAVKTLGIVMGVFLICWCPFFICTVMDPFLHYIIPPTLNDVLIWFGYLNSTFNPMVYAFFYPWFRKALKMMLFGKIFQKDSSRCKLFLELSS
#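 Test system: CHO RD-HGA16 cells bearing hTAAR1 | Reagent: β-PEA, EC80 | Compound dosing: 3 µM, single point | Schedule: Dye loading 75 min at 37 °C, then 30 min room temperature | Signal: Calcium fluorescence with Fluo-8 | Evaluation: Percent inhibition of PEA-evoked calcium signal, max/basal emission ratio | Control set: DMSO-only wells and EC80 β-PEA-stimulated wells | Repeats: Singlicate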
# CHO parental Ca – counter-screen for OX1R antagonists: effect in parental CHO cells. parental CHO-K1, ATP-induced calcium, Fluo-8 fluorescence. inhibition, % at 5.6 µM. actives 0.63% (n = 330,000). AID 463079;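 active = inhibition above that plate's mean sample inhibition plus 3 SD, cut at about 26% in these data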
#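 Assay system: parental CHO cells; Read-out basis: percent inhibition of ATP-evoked calcium rise, normalized to controls; Benchmarks: ATP and no-ATP DMSO wells; Compound dosing: single nominal dose of 5.6 µM per compound; Signal: Fluo-8 calcium dye fluorescence; Also added: ATP as calcium-mobilizing challenge; Repeats: singlicate.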
# TAAR1 agonist – human TAAR1 agonism | Q96RJ0 | CHO RD-HGA16 TAAR1, Fluo-8 calcium fluorescence; vehicle wells 0%, saturating PEA agonist 100% | activation, % at 3 µM | actives 0.99% (n = 360,000) | AID 624467;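 active = activation above the mean activation of all test compounds in the run plus 3 SD, cut at about 38% in these data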
#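 System: CHO-derived RD-HGA16 cells with stable Gα16 and human TAAR1. Times: 17-24 h plating, Fluo-8 75 min 37 °C, 30 min RT. Measured by: calcium-sensitive Fluo-8 signal, excitation 470-495, emission 515-575 nm. Read-out basis: % activation relative to PEA EC100 response. Control set: DMSO and PEA EC100. Repeats: no replicates (n 1).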
# TAAR1 ag conf – human TAAR1 agonism, confirmed | shares compounds with TAAR1 agonist | CHO RD-HGA16 TAAR1, Fluo-8 calcium fluorescence; scaled: DMSO 0%, maximal phenethylamine 100% | activation, % at 3 µM | actives 82% (n = 2,400) | AID 651783;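 active = activation above a cutoff set at the run's mean compound activation plus 3 SD, cut at about 39% in these data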
# Ga16 nonsel ag – nonselective agonist in parental cells, TAAR1 agonist counter-screen; actives 50% (n = 2,400); shares compounds with TAAR1 agonist; CHO-Ga16 parental, Fluo-8 calcium fluorescence; normalized to maximal ATP response, DMSO zero; activation, % at 3 µM;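 active = activation above the run cutoff, the mean activation over all tested wells plus 3 SD, cut at about 12% in these data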
# TAAR1 desens – TAAR1 response desensitization, agonist counter-screen; AID 651951; actives 46% (n = 2,400); shares compounds with TAAR1 agonist; inhibition, % at 3 µM; CHO RD-HGA16 hTAAR1, Fluo-8 calcium, beta-PEA response inhibition;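 active = inhibition above the run cutoff, the mean inhibition of all test compounds plus 3 SD, cut at about 49% in these data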;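 note: beta-PEA stimulus applied at its EC80; loss of beta-PEA calcium signal after compound pretreatment read as receptor desensitization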
# Ga16 nonsel ant – counter-screen for TAAR1 agonists: nonselective Ga16 antagonists; shares compounds with TAAR1 agonist; CHO-Ga16 ATP-induced calcium, Fluo-8 fluorescence; inhibition, % at 3 µM; actives 39% (n = 2,400);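 active = inhibition above the plate's mean compound inhibition plus 3 SD, computed per plate, cut at about 22% in these data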
# A number is an active result; i = inactive; nt = not tested or not shown.
SMILES,OX1R antag-1,OX1R antag-2,TAAR1 antagonist,CHO parental Ca,TAAR1 agonist,TAAR1 ag conf,Ga16 nonsel ag,TAAR1 desens,Ga16 nonsel ant
Cc1ncc(C(O)c2ccc(N(C)C)cc2)n1Cc1ccccc1 (stereo not given),nt,nt,i,nt,i,nt,nt,nt,nt
Cc1ccc(OCCN2CCC2(C)C(=O)Nc2ccc3c(c2)OCO3)cc1 (stereo not given),nt,nt,i,nt,i,nt,nt,nt,nt
c1ccc(C[C@H]2CN=C(Nc3ccccc3)N2CCCC2CCCCC2)cc1,i,i,i,i,47,i,i,i,i
CC1(C)N=C(SCC(=O)Nc2ccc(Cl)cc2)C(c2ccccc2)=N1,i,i,i,i,i,nt,nt,nt,nt
CCOC(=O)N[C@H](C(=O)N1CCC[C@H]1C(=O)NCCc1ccccc1Cl)c1ccccc1,nt,nt,64,nt,69,85,i,83,i
CC(C)CN1CCN(Cc2ccc3ncccc3c2)CC1CCO (stereo not given),i,i,i,i,i,nt,nt,nt,nt
NC(Cc1ccc(C(F)(F)F)cc1)c1csc(Nc2nccc(C(F)(F)F)n2)n1 (stereo not given),nt,nt,i,nt,60.6,43.0,19.5,i,22.8
CCOC(=O)[C@@H](NC(=O)CC[C@H]1O[C@@H](n2cc(C)c(=O)[nH]c2=O)C[C@@H]1O)C(C)C,nt,nt,i,nt,i,nt,nt,nt,nt
COc1cccc(C(C(=O)NCC2CCCO2)N(C(=O)Cn2nnc3ccccc32)c2ccc(NC(C)=O)cc2)c1OC (stereo not given),i,i,i,i,i,nt,nt,nt,nt
S=C(NCc1ccccc1)NCc1ccc(CNC(=S)NCc2ccccc2)cc1,i,i,65,48,56,51,20,63,47
Cc1cc2[nH]c(=O)c(=O)[nH]c2cc1S(=O)(=O)N1CCN(c2ccccc2)CC1,i,i,i,i,i,nt,nt,nt,nt
Cc1ccc(Nc2cc(C)nc(N3CCOCC3)n2)cc1,i,i,i,i,42,i,i,i,i
CCC(c1nnnn1-c1ccc2c(c1)OCCO2)N1CCN(c2ccccn2)CC1 (stereo not given),nt,nt,i,nt,i,nt,nt,nt,nt
O=C(O)c1ccc(N/N=C/C2=Cc3ccccc3OC2)cc1,i,i,i,i,89,54,39,i,i
NS(=O)(=O)c1ccc(NC(=S)NCCc2ccccc2)cc1,i,i,i,i,54,82,i,68,i
O=C(NCCc1ccccc1)C(c1ccccc1)N(C(=O)c1csnn1)C1CC1 (stereo not given),i,i,i,i,i,nt,nt,nt,nt
COC(=O)[C@]12C[C@H](CC(=O)NCC3CCCCC3)C(=O)N(Cc3ccccc3)C1=C[C@H](C(C)C)O[C@@H]2C1CC1,nt,nt,i,nt,i,nt,nt,nt,nt
COc1cccc(C(=O)Nc2ccc(NC(=O)Cc3ccccc3)cc2)c1,i,i,i,i,82,102,23,67,i
O=S(=O)(Nc1ccc(-c2ccccc2)cc1)c1ccccc1,nt,nt,i,nt,i,nt,nt,nt,nt
COC(=O)c1ccc(NC(=S)NCCc2ccccc2)cc1,i,i,54,i,73,82,12,77,28
O=C(O)c1ccccc1-c1ccc(/C=C/c2cc(C(F)(F)F)[nH]c(=O)n2)o1,nt,nt,i,nt,237,69,117,i,28
Cc1ccc(S(=O)(=O)NC2=NCN(CCc3ccccc3)CN2)cc1,i,i,i,i,64.2,43.3,i,i,i
Cc1ccc(C2(C)NC(=O)N(CC(=O)N(Cc3ccccc3)C(C)(C)C)C2=O)cc1 (stereo not given),i,i,i,i,i,nt,nt,nt,nt
Cc1ccc(-c2c(C(=O)N/N=C/c3ccco3)nnn2-c2nonc2N)cc1,i,i,i,i,87.5,110.5,78.6,i,i
CC(C)C[C@H](NC(=O)c1nccs1)C(=O)N1CCC[C@H]1C(=O)NCc1ccccc1,nt,nt,i,nt,i,nt,nt,nt,nt
SMILES,OX1R antag-1,OX1R antag-2,TAAR1 antagonist,CHO parental Ca,TAAR1 agonist,TAAR1 ag conf,Ga16 nonsel ag,TAAR1 desens,Ga16 nonsel ant
CCOc1ccc(/C=N/NC(=O)c2nnn(-c3nonc3N)c2-c2cccs2)cc1,i,i,70,i,125,120,91,76,46
COc1ccc(Nc2cc(C)nc(N)n2)cc1,i,i,i,i,i,nt,nt,nt,nt
C[C@@H](C(=O)NCCc1ccccc1)N1C(=O)N2CCc3c([nH]c4ccccc34)[C@@]2(C)C1=O,i,i,68,i,71,68,i,i,i
CCCS(=O)(=O)NC(=O)C1(C)CCN(C(=O)c2ccc(OC(F)F)cc2)C1 (stereo not given),nt,nt,i,nt,i,nt,nt,nt,nt
Nc1cc(S(=O)(=O)C(F)(F)F)ccc1C(=O)O,i,i,i,i,i,nt,nt,nt,nt
COC(=O)c1cc2c(c3c4ccccc4n(S(=O)(=O)c4ccc(OC)cc4)c13)C(=O)N(Cc1ccccc1OC)C2,nt,nt,i,nt,i,nt,nt,nt,nt
Clc1ccc2nc(N3CCNCC3)nc(-c3ccccc3)c2c1,i,i,i,i,57,58,29,i,i
Nc1nc(N)c2cc(Sc3ccc4ccccc4c3)ccc2n1,i,i,i,i,63.4,82.0,44.5,57.3,46.0
CN1CCNC(=O)C1CC(=O)NCCc1ccccc1F (stereo not given),i,i,i,i,74,89,i,59,i
COC(=O)[C@@H](N[C@H](/C=C/c1ccccc1)[C@@H](O)Cc1ccccc1)C(C)C,nt,nt,i,nt,i,nt,nt,nt,nt
O=C(NNC(=S)NC(=O)c1ccccc1)c1cccc([N+](=O)[O-])c1,i,i,i,i,96,84,65,i,i
O=C(NCCN1CCOCC1)c1ccc(Cl)c(S(=O)(=O)NCc2ccccc2)c1,i,i,i,i,i,nt,nt,nt,nt
Cc1ccc(S(=O)(=O)n2nc(OC(=O)c3cccs3)cc2N)cc1,i,i,i,i,92.5,64.5,33.1,i,i
N=c1c2c(-c3ccccc3)c(-c3ccccc3)n(Cc3ccco3)c2ncn1CCCn1ccnc1,i,i,i,i,i,nt,nt,nt,nt
Cc1ccc(S(=O)(=O)N(C)C)cc1NC(=O)CN1C(=O)NC2(CCc3ccccc32)C1=O (stereo not given),nt,nt,i,nt,i,nt,nt,nt,nt
Cn1c(NCCc2ccccc2)cc(=O)n(C)c1=O,i,i,nt,i,nt,nt,i,nt,i
C#CCNC(=O)C[C@H]1C[C@@]2(C(=O)OC)C(=C[C@H](C3CCCC3)O[C@@H]2C)N(CCCCCCCC)C1=O,nt,nt,i,nt,i,nt,nt,nt,nt
CCCOc1c(OC)cccc1C1CC(=O)Nc2cc3c(cc21)OCCO3 (stereo not given),i,i,i,i,39,i,i,i,i
CCCNc1cc(=O)n(C)c(=O)n1C,i,i,i,i,i,nt,nt,nt,nt
CC1(c2ccc([N+](=O)[O-])cc2)NC(=O)N(CC(=O)c2ccc3c(c2)OCO3)C1=O (stereo not given),i,i,i,i,90,117,70,76,37
